In the library only some 9.6% were active in any assay of this set; here they are far more common.
Lmaj promast – reduces viability of Leishmania major promastigotes. resazurin fluorescence viability. inhibition, % at 10 µM. 200,000 compounds, 9% hits. AID 1063; in the data active means inhibition above about 50%;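 further: promastigotes grown with compound for 44 hours at 28 °C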
HCT116 PTEN-null – suppresses growth of cells with PTEN deletion. HCT116 PTEN-null viability, CellTiter-Glo, 60 h; active compounds read low. viability, % at 10 µM. 140,000 compounds, 1.2% hits. AID 827;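 active means viability at or below a set limit, 4 SD under the median of all tested compounds, cut at about 3.7% in these data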;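 further: PTEN knockout HCT116 line with beta catenin targeted HCT116 as companion control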
HCT116 bCat-KO – beta-catenin-lacking colon tumor cell growth suppression; HCT116 beta-catenin knockout viability, CellTiter-Glo, 60 h; active compounds read low; AID 818; 140,000 compounds, 1.5% hits; viability, % at 10 µM;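 active means viability at or under a set limit, the compound median less 4 SD, cut at about 6% in these data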
TNAP inh no acc – blocks human TNAP activity with no phosphate acceptor present | P05186 | purified TNAP, CDP-star luminescence, 30 min | inhibition, % at 20 µM | 200,000 compounds, 0.26% hits | AID 1012;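 active means tissue-nonspecific alkaline phosphatase inhibition above about 50% at 20 µM in the single-dose screen, limit read from the data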
Target sequence (P05186 whole entry, looked up): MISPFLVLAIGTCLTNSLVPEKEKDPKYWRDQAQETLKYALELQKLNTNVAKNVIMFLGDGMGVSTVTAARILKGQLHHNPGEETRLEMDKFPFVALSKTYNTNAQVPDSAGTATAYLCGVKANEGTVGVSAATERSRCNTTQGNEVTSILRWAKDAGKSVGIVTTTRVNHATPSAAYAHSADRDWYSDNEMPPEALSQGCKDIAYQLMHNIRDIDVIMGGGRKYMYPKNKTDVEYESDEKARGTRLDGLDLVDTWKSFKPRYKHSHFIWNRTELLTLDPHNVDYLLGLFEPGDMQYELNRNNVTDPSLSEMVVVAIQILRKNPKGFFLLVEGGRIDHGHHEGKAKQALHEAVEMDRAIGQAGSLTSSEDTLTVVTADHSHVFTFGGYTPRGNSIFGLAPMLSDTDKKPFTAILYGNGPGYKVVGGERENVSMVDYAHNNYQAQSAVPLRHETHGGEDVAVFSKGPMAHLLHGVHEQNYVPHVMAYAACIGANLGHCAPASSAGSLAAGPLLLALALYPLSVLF
TNAP inh hiacc – inhibitors of human TNAP at high phosphate acceptor concentration; purified TNAP, CDP-star luminescence, 1 M DEA; inhibition, % at 20 µM; 200,000 compounds, 0.03% hits; AID 1135;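 active means over 50% inhibition of tissue-nonspecific alkaline phosphatase at 20 µM in the single-dose screen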
TNAP act hi DEA – activators of human TNAP at high phosphate acceptor concentration; purified TNAP, CDP-star luminescence, 1 M DEA, 30 min; active compounds read high; 0 = EDTA background, 1 = DMSO-only activity; P05186; activation factor at 20 µM; 200,000 tested, under 10 active;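 active means activation factor at least 2 at 20 µM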
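Control set: EDTA negative control, DMSO positive control / Assay system: human TNAP / Quantity: TNAP 1/800 final / Evaluation: TNAP activation factor scaled between EDTA and DMSO control wells / Measured by: luminescent substrate turnover signal / Compound dosing: one dose, 20 µM / Times: 30 min enzyme reaction at room temperature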
Of the large screens only hits and unclear results are named; the others gave an inactive call.

O=C(NCc1cccs1)C1CCCN1C(=O)Nc1ccc(Cl)cc1 (stereo not given)	none (no result: HCT116 PTEN-null, HCT116 bCat-KO)
Fc1ccc(Cn2nnnc2C(c2ccc(Cl)cc2)N2CCSCC2)cc1 (stereo not given)	Lmaj promast 99
Cc1cc(NC(=O)c2ccccc2F)ncc1NC(=O)c1cccs1	none (no result: HCT116 PTEN-null, HCT116 bCat-KO)
O=C(CN1CCN(Cc2cccc(Cl)c2)C1=O)NCc1ccccn1	none
O=C(Cn1cc(C(F)(F)F)cc(Cl)c1=O)NCCc1ccccc1	none
CCOC(=O)C1(CCCc2ccccc2)CCN(CCCn2cccn2)CC1	Lmaj promast 76 (no result: HCT116 PTEN-null, HCT116 bCat-KO)
COc1ccc([N+](=O)[O-])cc1NC(=O)COC(=O)c1ccccn1	none (no result: HCT116 PTEN-null, HCT116 bCat-KO)
O=C(Nc1ccccc1F)Nc1ccccc1Br	none (no result: HCT116 PTEN-null, HCT116 bCat-KO)
Cc1occc1-c1nc(-c2ccccn2)no1	none
O=C(Nc1ccc2nc(-c3cccnc3)[nH]c2c1)C1CCCCC1	Lmaj promast 68
Cc1ccc(-c2cn(-c3ccccc3)c(SCC(=O)NC3CCS(=O)(=O)C3)n2)cc1C (stereo not given)	Lmaj promast 85.5
CC1(C)Cc2c(ccc3ccccc23)/C(=C/C#N)N1	none
Cc1ccc(N=N/C(=C\O)C(=O)c2ccc(Cl)cc2)cc1	Lmaj promast 91.1 (no result: HCT116 PTEN-null, HCT116 bCat-KO)
CCC(Br)C(=O)Nc1ccc(OC)cc1 (stereo not given)	none (no result: HCT116 PTEN-null, HCT116 bCat-KO)
COc1nc(Nc2ccc(C(C)C)cc2)nc(OC)n1	Lmaj promast 86
COc1ccccc1NC(=O)c1cc(C(=O)Nc2ccccc2OC)cc(N2C(=O)CCC2=O)c1	none
O=C(c1ccc2ccccc2c1)N1CCN(c2ccc(O)cc2)CC1	Lmaj promast 90
O=C(CN(Cc1ccccc1)S(=O)(=O)c1ccc2c(c1)OCCO2)N/N=C/c1ccc(F)cc1	none
Cc1ccc(-c2nnc(SCC(=O)NC3CCS(=O)(=O)C3)nc2-c2ccc(C)cc2)cc1 (stereo not given)	Lmaj promast 77.8
Cc1cccc(N2CCN(C(=O)c3ccc(Cl)c(S(=O)(=O)N4CCc5ccccc5C4)c3)CC2)c1C	Lmaj promast 99
Cc1ccc(S(=O)(=O)Oc2ccccc2/C=N/NC(N)=S)cc1	none
Oc1ccccc1-c1nnc(SCCN2CCOCC2)n1Cc1ccccc1	HCT116 PTEN-null 2.4, HCT116 bCat-KO 2.7
CN(C)Cc1nc2ccccc2c(=O)n1Cc1nc(-c2cccc([N+](=O)[O-])c2)cs1	Lmaj promast 51.8 (no result: HCT116 PTEN-null, HCT116 bCat-KO)
CC(/C=N/NC(=O)c1cc(-c2cccnc2)nc2c1c(C)nn2-c1ccccc1)=C\c1ccccc1	Lmaj promast 57
C=C(C)[C@@H]1CC=C(CN2CCC(N3CCC(C(=O)N4CCCC4)CC3)CC2)CC1	Lmaj promast 79 (no result: HCT116 PTEN-null, HCT116 bCat-KO)
COc1ccc(C(=O)NNC(=O)CNC(=O)C2CCCCC2)cc1	none (no result: HCT116 PTEN-null, HCT116 bCat-KO)
C/C(=N/NC(=O)CN1CCN(S(=O)(=O)c2ccc(Br)cc2)CC1)c1cccnc1	none
COC(=O)c1ccccc1OCCCN(C)C	none
COC(=O)c1cc(=O)n(Cc2ccc(F)cc2)c(=NCc2ccc(F)cc2)s1	none (no result: HCT116 PTEN-null, HCT116 bCat-KO)
COc1cc(/C=C2\C(=O)N(c3ccc(NC(C)=O)cc3)N=C2c2ccccc2)ccc1O	TNAP inh no acc 55 (no result: HCT116 PTEN-null, HCT116 bCat-KO)
Cc1ccc(NC(=O)CCCc2nc3ccccc3s2)c(O)c1	none (no result: HCT116 PTEN-null, HCT116 bCat-KO)
COc1ccc(/C=N/Nc2nc(Nc3ccccc3)nc(N3CCCC3)n2)cc1[N+](=O)[O-]	none (no result: HCT116 PTEN-null, HCT116 bCat-KO)
COc1ccc(N2CCN(CC(O)COC(C)(C)C)CC2)cc1 (stereo not given)	none (no result: HCT116 PTEN-null, HCT116 bCat-KO)
O=C(C[n+]1cnn(CC(=O)c2ccc(Cl)cc2Cl)c1)c1ccc([N+](=O)[O-])cc1	Lmaj promast 83
CCN=C1S/C(=C\c2ccc(OC)c(OCC)c2)C(=O)N1CC	Lmaj promast 70
CCC(=O)Nc1ccc(/C(C)=N\NS(=O)(=O)c2ccc(C)cc2)cc1	none
CN(c1ccc([N+](=O)[O-])cc1/C=N/NC(=O)COc1ccccc1)C1CCCCC1	Lmaj promast 91
O=C(CCN1CCN(c2ccccc2)CC1)N/N=C/c1ccccc1OC(F)F	none (no result: HCT116 PTEN-null, HCT116 bCat-KO)
O=C(CCCN1C(=O)/C(=C/c2ccccc2Cl)SC1=S)NNC(=O)c1ccccc1Cl	Lmaj promast 66.9
Cc1ccc(OCC(=O)Nc2nnc(C3CCCO3)s2)c(Br)c1 (stereo not given)	none (no result: HCT116 PTEN-null, HCT116 bCat-KO)
Cc1nnc(C)c2c(C)n(-c3ccccc3N)c(C)c12	none (no result: HCT116 PTEN-null, HCT116 bCat-KO)
C=CCn1c(SCc2ccc(C#N)cc2)nnc1-c1cccc(OC)c1	Lmaj promast 84.2
CC(C)NC(=O)NC(=O)CSc1nnc(COc2ccccc2F)n1C(C)C1CC2CCC1C2 (stereo not given)	Lmaj promast 51
S=C(NC1CCCCC1)N1CCN(C2CCCCC2)CC1	Lmaj promast 91.2 (no result: HCT116 PTEN-null, HCT116 bCat-KO)
COc1ccc(N=C2SC(CC(=O)Nc3ccccc3OC)C(=O)N2Cc2ccco2)cc1 (stereo not given)	Lmaj promast 99
O=C(NNC(=O)c1ccccc1C(=O)O)c1ccc(O)cc1	none (no result: HCT116 PTEN-null, HCT116 bCat-KO)
Cc1sc(NC(=O)CN2CCOCC2)nc1-c1ccc2c(c1)CCN2S(=O)(=O)c1ccccc1	Lmaj promast 97.0
COC(=O)Nc1nc2c(s1)CCCC2	HCT116 PTEN-null 1.0, HCT116 bCat-KO 1.1
O=C(Nc1cnc2ccccc2c1)c1cccnc1	none
COC(=O)c1ccc(CNC(=O)COC(=O)COc2ccc(OC)cc2)cc1	none (no result: HCT116 PTEN-null, HCT116 bCat-KO)
COc1ccc(OCCSc2nnc(Cc3cccc4ccccc34)n2N)cc1	none
CC(C)N1CCN(Cc2ccoc2)CC1CCO (stereo not given)	none (no result: HCT116 PTEN-null, HCT116 bCat-KO)
Cc1cc(C)n(-c2ccc(C(=O)OCC(=O)Nc3ccc(S(=O)(=O)N4CCCCC4)cc3)cc2)n1	Lmaj promast 84
Cc1cccc[n+]1CC(=O)/C=C1\N(C)c2ccccc2C1(C)C	Lmaj promast 84
COCCN1C(=O)N[C@@H](c2ccc(Br)cc2)C(C(C)=O)=C1C	none
Cc1ccc(S(=O)(=O)N2CCN(C(=O)CN3CCc4ccccc4C3)CC2)cc1	Lmaj promast 87.5
CCOc1ccccc1NC(=S)N1CCN(c2nc(-c3ccc(F)cc3)cs2)CC1	Lmaj promast 90 (no result: HCT116 PTEN-null, HCT116 bCat-KO)
COC(=O)C1=C(C)N(c2ccc(Cl)cc2)/C(=C/c2cccs2)C1=O	none
CCOc1ccc(/C=C/c2c([N+](=O)[O-])c(=O)n(C)c(=O)n2C)cc1	Lmaj promast 65 (no result: HCT116 PTEN-null, HCT116 bCat-KO)
COc1cc2c(cc1OC)C1Cc3ccc(OC)c(OC)c3CN1CC2 (stereo not given)	Lmaj promast 95
Cc1ccc(CN=C2NC(=O)C(CC(=O)NCCc3ccccc3)S2)cc1 (stereo not given)	none (no result: HCT116 PTEN-null, HCT116 bCat-KO)
COCCN1CSC(=S)N(Cc2ccco2)C1	Lmaj promast 85.4

High-throughput results from PubChem.
